Assay outcomes: PubChem, The Scripps Research Institute Molecular Screening Center
OX1R antag-1 = human HCRTR1 antagonism | O43613 | CHO/OX1R cells, Fluo-8 calcium fluorescence, orexin A | inhibition, % at 5 µM | 0.43% of 330,000 active;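 active = inhibition above its plate's threshold, mean inhibition of all tested compounds on the plate plus 3 SD, cut at about 37% in these data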
OX1R antag-2 = blocks the human orexin 1 receptor; inhibition, % at 6.6 µM; 1.8% of 330,000 active; AID 485270; OX1R-expressing cells, FRET antagonist read-out; in the data active = inhibition mostly above about 38%, no sharp cut-off; inactive = mostly below about 40%
CHO parental Ca = counter-screen: ATP calcium response change in parental CHO cells; 0.63% of 330,000 active; inhibition, % at 5.6 µM; parental CHO-K1, ATP-induced calcium, Fluo-8 fluorescence;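 active = inhibition above that plate's mean sample inhibition plus 3 SD, cut at about 26% in these data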
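Assay system: parental CHO cells; Read-out basis: percent inhibition of ATP-evoked calcium rise, normalized to controls; Benchmarks: ATP and no-ATP DMSO wells; Compound dosing: single nominal dose of 5.6 µM per compound; Signal: Fluo-8 calcium dye fluorescence; Also added: ATP as calcium-mobilizing challenge; Repeats: singlicate.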
GPR7 antag = blocks human GPR7 receptor signaling. P48145. GPR7-expressing cells, fluorescence antagonist assay. inhibition, % at 4.4 µM. 1.1% of 290,000 active. AID 1861; in the data active = inhibition above about 16%, passing the limit was not always enough;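 also: cells stimulated with the agonist NPW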
Target sequence (P48145 whole entry, looked up): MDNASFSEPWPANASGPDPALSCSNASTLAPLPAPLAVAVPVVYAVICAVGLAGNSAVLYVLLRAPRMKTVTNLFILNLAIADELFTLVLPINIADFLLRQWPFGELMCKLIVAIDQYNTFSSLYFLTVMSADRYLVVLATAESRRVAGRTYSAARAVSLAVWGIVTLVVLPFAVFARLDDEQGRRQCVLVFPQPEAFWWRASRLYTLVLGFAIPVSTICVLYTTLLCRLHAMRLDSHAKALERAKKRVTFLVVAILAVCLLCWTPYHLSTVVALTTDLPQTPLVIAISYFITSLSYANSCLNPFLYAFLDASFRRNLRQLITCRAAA
TAAR1 antag = antagonists of human TAAR1; Q96RJ0; CHO RD-HGA16 TAAR1, Fluo-8 calcium fluorescence, antagonist; inhibition, % at 3 µM; 1.5% of 360,000 active; AID 624466;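 active = inhibition above a per-plate cutoff, the mean inhibition of test compounds on that plate plus 3 SD, cut at about 49% in these data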
Target sequence (Q96RJ0 whole entry, looked up): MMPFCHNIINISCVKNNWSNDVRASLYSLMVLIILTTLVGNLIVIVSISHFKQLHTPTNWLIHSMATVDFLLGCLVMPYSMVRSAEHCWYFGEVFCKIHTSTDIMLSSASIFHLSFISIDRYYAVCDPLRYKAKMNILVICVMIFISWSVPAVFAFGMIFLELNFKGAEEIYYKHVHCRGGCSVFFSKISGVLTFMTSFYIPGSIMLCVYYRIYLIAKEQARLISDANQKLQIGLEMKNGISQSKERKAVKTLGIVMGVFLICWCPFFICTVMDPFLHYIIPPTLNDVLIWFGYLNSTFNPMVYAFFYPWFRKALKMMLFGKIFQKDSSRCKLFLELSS
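Material: CHO RD-HGA16 cells bearing hTAAR1; compound dosing: one-point dosing, 3 µM nominal final; schedule: dye loading 75 min at 37 °C, then 30 min room temperature; measured by: calcium fluorescence with Fluo-8; control set: vehicle and agonist controls; replication: n of 1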
TAAR1 agonist = agonists of human TAAR1; Q96RJ0; CHO RD-HGA16 TAAR1, Fluo-8 calcium fluorescence; vehicle wells 0%, saturating PEA agonist 100%; activation, % at 3 µM; 0.99% of 360,000 active;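 active = activation above the mean activation of all test compounds in the run plus 3 SD, cut at about 38% in these data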
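Test system: RD-HGA16 (CHO) cells co-expressing Gα16 and hTAAR1 | Doses: Single dose, 3 µM | Schedule: 17-24 h seeding, 75 min 37 °C dye, 30 min RT | Evaluation: % activation from peak over basal fluorescence ratio, DMSO-to-PEA scaled | Technique: Kinetic Fluo-8 calcium fluorescence | Benchmarks: Low control DMSO, high control PEA (EC100)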
GPR7 antag cf = human GPR7 antagonism, confirmation assay | shares compounds with GPR7 antag | GPR7-expressing cells, calcium fluorescence antagonist mode | inhibition, % at 4.4 µM | 52% of 2,400 active | AID 1952; in the data active = inhibition above about 24%;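 also: stimulated with the GPR7 agonist NPW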
MCHR1 antagonist = MCHR1 (human) antagonism in GPR7 counter-screen; shares compounds with GPR7 antag; MCHR1-expressing cells, fluorescence antagonist assay; inhibition, % at 4.4 µM; 62% of 2,400 active; in the data active = inhibition above about 22%
A number is an active result; i = inactive; nt = no result given. Hits are enriched below; roughly 4.5% of the tested compounds scored in any of these assays.

SMILES | OX1R antag-1 | OX1R antag-2 | CHO parental Ca | GPR7 antag | TAAR1 antag | TAAR1 agonist | GPR7 antag cf | MCHR1 antagonist
CCC(Oc1ccccc1)C(=O)Nc1ccc(S(=O)(=O)NCC2CCCO2)cc1 (configuration not stated) | i | i | i | 23 | i | i | i | 34
CCC1CCCCN1S(=O)(=O)c1ccc(NC(=O)c2nc(S(C)(=O)=O)ncc2Cl)cc1 (configuration not stated) | 52.9 | 52.8 | 55.0 | 74.2 | 56.5 | i | 90.4 | 101.0
Cc1nc(NC(C)c2ccccc2)c2c3c(sc2n1)CCC3 (configuration not stated) | i | i | i | 27 | nt | nt | 28 | 29
Cc1cc(C(=O)CSc2ccc(F)cc2)cc(C)c1O | i | i | i | i | i | i | nt | nt
CN(C)c1ccc(-c2ccnc3c2CC(C)(C(=O)Nc2ccc(Cl)c(C(F)(F)F)c2)O3)cc1 (configuration not stated) | nt | nt | nt | nt | i | i | nt | nt
Cc1cccc(N2CC(C(=O)OCC(=O)c3ccc(OC(=O)c4cccs4)cc3)CC2=O)c1C (configuration not stated) | i | i | i | 30 | i | i | i | 58
CCSc1ncc(/C=N/Nc2ccc(Cl)cc2)n1C | i | i | i | 24.8 | i | i | i | 40.2
COc1ccc(CNC(=O)CSc2nnc(C)c(=O)[nH]2)cc1 | i | i | i | 25.3 | i | i | i | i
COc1cc(C(=O)NCCC(=O)NCc2cccs2)cc(OC)c1OC | nt | nt | nt | nt | i | i | nt | nt
COc1ccc(-c2cc(C(=O)N3CCN(S(=O)(=O)c4ccccc4)CC3)[nH]n2)cc1 | i | i | i | i | i | i | nt | nt
CCOC(=O)N(C)C[C@@H]1OCc2ccccc2-c2c(n(C)c3ccccc23)C(=O)N([C@H](C)CO)C[C@H]1C | nt | nt | nt | nt | i | i | nt | nt
COc1ccc2c(c1)C(C)CC(C)(C)N2C(=O)CSc1nc2ccccc2s1 (configuration not stated) | i | i | i | 22.1 | i | i | 25.5 | 53.9
CCOC(=O)C1CCCN(C(=O)c2cnn3c(C(F)(F)F)cc(-c4ccccc4)nc23)C1 (configuration not stated) | i | i | i | 25.1 | i | i | i | i
O=S(=O)(c1ccc(F)cc1)N1CCN(CC(O)COCC2CCCO2)CC1 (configuration not stated) | nt | nt | nt | nt | i | i | nt | nt
CC(=O)Nc1ccc(C(=O)NC2CCSc3ccccc32)cc1 (configuration not stated) | i | i | i | i | i | i | nt | nt
COc1cc(C(=S)N2CCOCC2)ccc1OC(=O)c1ccc(Br)cc1 | nt | nt | nt | 41.5 | 74.6 | i | 65.8 | 81.0
COC(=O)c1cccc(NC(=O)c2cnccn2)c1 | nt | nt | nt | 24 | i | i | i | i
COc1ccc(-n2c(SCCC#N)nnc2-c2cc(Cl)ccc2OC)cc1Cl | i | i | i | 24 | i | i | 40 | 46
COc1ccc2nc(-c3ccc(CN4CCC5(CC4)CNc4ccccc45)cc3)c(-c3ccccc3)nc2c1 | nt | nt | nt | nt | i | i | nt | nt
Cc1ccc(C(=O)Nc2ccc(F)cc2)cc1NC1=NC2CS(=O)(=O)CC2S1 (configuration not stated) | i | i | i | i | i | i | nt | nt
CCOc1ccc(C2CC(c3ccccc3C)n3ncnc3N2)cc1 (configuration not stated) | i | i | i | 37 | i | i | i | 24
O=C(O)C1C2C=CC(C2)C1C(=O)NCc1ccccn1 (configuration not stated) | i | i | i | i | nt | nt | nt | nt
Cc1ccc(-n2c(-c3ccccc3)cc(/C=N/NC(=O)CC#N)c2-c2ccccc2)cc1 | i | i | i | i | i | i | nt | nt
O=C(O)c1ccc(NCc2cccc(Br)c2)cc1 | i | i | i | 29 | i | i | 28 | i
N#Cc1ccc(OCC(=O)N[C@@H](Cc2ccccc2)c2nc3ccccc3[nH]2)cc1 | nt | nt | nt | nt | i | i | nt | nt
SMILES | OX1R antag-1 | OX1R antag-2 | CHO parental Ca | GPR7 antag | TAAR1 antag | TAAR1 agonist | GPR7 antag cf | MCHR1 antagonist
O=C(Cc1ccccc1)N1O[C@H]2C=C[C@@H]1C2 | nt | nt | nt | nt | i | i | nt | nt
CSc1ccccc1OCc1cc(C(=O)N2CCC(Oc3cccnc3)CC2)no1 | i | i | i | 28.2 | i | i | i | 47.5
COc1ccc(N(CC(=O)NCc2ccccc2OC)S(=O)(=O)c2ccccc2)cc1 | i | i | i | i | i | i | nt | nt
O=C1C2C3C=CC(C3)C2C(=O)N1CCc1ccccc1 (configuration not stated) | i | i | i | i | i | i | nt | nt
C=CCn1c(C(C)n2c(-c3cnccn3)nc3ccccc32)nc2ccccc21 (configuration not stated) | nt | nt | nt | nt | i | i | nt | nt
Nc1c(C(=O)NCc2ccc3c(c2)OCO3)c2nc3ccccc3nc2n1CCCN1CCOCC1 | i | i | 33 | 23 | i | i | 49 | 51
CCOc1ccccc1CNC(=O)c1cc2occc2n1C | i | i | i | 24 | i | i | i | i
C=CCn1c(=O)c(CCC(=O)Nc2ccc(N3CCOCC3)cc2)nc2cc(C(F)(F)F)ccc21 | i | i | i | i | i | i | nt | nt
COc1ccccc1OCC(O)Cn1c(=N)n(Cc2ccccc2)c2ccccc21 (configuration not stated) | i | i | i | 25 | i | i | 29 | 35
N#Cc1ccc(CN2CCN(CC(=O)NCCc3ccc(Cl)cc3Cl)CC2)cc1 | i | i | i | 21.5 | i | i | 30.6 | i
Cc1cc(C[n+]2cc(Cl)ccc2N)c2ncccc2c1 | i | i | i | 22.8 | i | i | 28.9 | 24.4
CN1CCN(C2Cc3ccc(F)cc3Sc3cc(F)c(Cl)cc32)CC1 (configuration not stated) | i | i | i | nt | i | i | nt | nt
COc1ccc(N(C)S(=O)(=O)c2cccc(C(=O)NCC3CCCCC3)c2)cc1 | nt | nt | nt | 25.9 | i | i | 37.6 | 37.5
C=C(C)CN1CCN(c2ccc(N3C(=O)CCCC3=O)cc2[N+](=O)[O-])CC1 | i | i | i | i | i | i | nt | nt
O=C(O)C1C2C=CC(C2)C1C(=O)NCCc1ccncc1 (configuration not stated) | i | i | i | i | i | i | nt | nt
CCc1ccc(CNC(=O)CCC(=O)N2Cc3cccc(OC)c3Oc3ncccc32)cc1 | i | i | i | 23 | i | i | i | i
O=C(COc1ccc(F)cc1)N1CCc2ccccc2C1 | i | i | i | 28 | i | i | i | i
COc1cc(CN(CCN(C)C)Cc2ccccc2)ccc1OCc1ccccc1 | i | i | i | 43.7 | i | i | 56.9 | 34.4
CCCCCCn1c(=O)n2n(c1=O)[C@@H]1CN(S(=O)(=O)c3ccc(C)cc3)C[C@]1(O)[C@@H](OC(=O)Nc1c(C)noc1C)C2 | nt | nt | nt | nt | i | i | nt | nt
